Data set [1] deals with Hepatitis C virus. The data set can be described thus: Antiviral activity against Hepatitis C virus genotype 1b infected in human HuH5.2 cells after 72 hrs by luciferase reporter gene assay. It is filed as functional, cell-based, Hepacivirus hominis. The following applies: Hepatitis C virus, genotype 1b, Huh-5-2, 72 h. Summed up: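 Huh 5-2 cells with genotype 1b I389luc-ubi-neo/NS3-3'/5.1 subgenomic replicon, seeded 6 500 cells/well in DMEM/10% FCS without Geneticin, overnight 37 °C. Compound (DMSO stock diluted in medium) in 1:5 four-step or 1:2 eight-step series, 72 h. Cells PBS-washed, lysed 5 min, luciferase luminescence read, converted to % untreated control; EC50 from dose-response curve, mean of ≥2 independent experiments.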
In general terms: In a reporter assay the amount or activity of a reporter protein is the signal.

Data set [2] is described as follows: Cytotoxicity against human HuH5.2 cells assessed as reduction in metabolic activity after 72 hrs by MTS assay. Format: toxicity, cell-based, Huh-5-2. As to conditions: HuH5.2 cells. Summed up:
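Run in parallel with the replicon assay: Huh 5-2 replicon cells, 6 500 cells/well, compound series for 72 h at 37 °C, 5% CO2. Medium then replaced with 5% MTS in phenol red-free medium for 1.5 h. Absorbance at 498 nm expressed as % untreated cells; CC50 from dose-response curve as 50% reduction in metabolic activity, mean of ≥2 experiments.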
A general note: Formazan colour is commonly taken as a measure of viable cells.

A short description of data set [3]: Selectivity index, ratio of CC50 for human HuH5.2 cells to EC50 for hepatitis C virus genotype 1b infected in human HuH5.2 cells. Format: toxicity, cell-based. The following applies: HuH5.2 cells, read-out: Ratio CC50/EC50. The method, boiled down:
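Ratio of CC50 (MTS metabolic read-out, 72 h) to EC50 (replicon luciferase read-out, 72 h), both measured in parallel on Huh 5-2 genotype 1b replicon cells.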

`CCOc1ccc2sc(NS(=O)(=O)c3ccc(OC)c(OC)c3)nc2c1`: in data set [1], the EC50 is greater than 127 µM and the EC90 was greater than 127 µM. The CC50 at 72 h in data set [2] was greater than 127 µM.
The compound `COc1ccc(-c2c3c(nc4sc5c(O)nc(C)nc5c24)CCC3)cc1` yielded a half-maximal effective concentration (EC50) in data set [1] of 21 µM. Besides, in data set [2], the CC50 at 72 h came to 128 µM. In addition, the selectivity ratio in data set [3] was 6.1.
Turning to `CC(=O)Nc1ccc(/C=C2\C=C(C(O)c3ccc(NC(C)=O)cc3)c3ccccc32)cc1` (centres undefined), the EC50 in data set [1] stood at 21.5 µM. Further, the CC50 at 72 h in data set [2] turned out to be 48.8 µM. In addition, the selectivity ratio in data set [3] stood at 2.3.
In data set [1], `O=C(Nc1ccc(S(=O)(=O)O)c2ccccc12)c1ccc(C(=O)Nc2ccc(S(=O)(=O)O)c3ccccc23)cc1` came in with a concentration giving a half-maximal response (EC50) greater than 86 µM and an EC90 greater than 86 µM. The CC50 at 72 h in data set [2] was greater than 86 µM.
In the case of `O=C(NNc1ncnc2sc3c(c12)CCCC3)c1cccs1`, in data set [1], the EC50 came out at 31.1 µM. Also, the CC50 at 72 h in data set [2] came out at 36.7 µM. Also, the selectivity ratio in data set [3] came to 1.2.
On to `COc1ccc(C(N)=O)cc1NS(=O)(=O)c1cccc2cccnc12`, for which, in data set [1], the EC50 is greater than 140 µM and the EC90 is greater than 140 µM. The CC50 at 72 h in data set [2] is greater than 140 µM.
With `O=C(NNc1ncnc2sc3ccccc3c12)c1ccccc1O`, in data set [1], the half-maximal effective concentration (EC50) amounted to 0.832 µM and the EC90 was 1.6 µM. Further, in data set [2], the CC50 at 72 h is 108 µM. Also, the selectivity ratio in data set [3] worked out at 130.
`C/C(=N\Nc1ncnc2sc3c(c12)CCCC3)c1ccco1` gave an EC50 in data set [1] of 18.2 µM. Besides, the CC50 at 72 h in data set [2] turned out to be 58.9 µM. For the same compound, the selectivity ratio in data set [3] was 3.2.
As for `c1cnc2c(Nc3ncnc4sc5c(c34)CCCC5)cccc2c1`, in data set [1], the response was half-maximal at 186 µM (EC50) and the EC90 was greater than 100 µM. Besides, in data set [2], the 50% cytotoxic concentration (CC50) at 72 h was greater than 301 µM. Further, the selectivity ratio in data set [3] is greater than 1.6.
For the compound `C/C(=N\Nc1ncnc2sc3c(c12)CCCC3)c1ccc[nH]1`, in data set [1], the EC50 came out at 5.26 µM and the 90% effect level (EC90) was put at 12.8 µM. Also, the CC50 at 72 h in data set [2] is 19.5 µM. Also, the selectivity ratio in data set [3] was 3.7.
`CCOc1cccc(C(=O)Nc2cc(C(=O)OC)ccc2N2CCN(CC)CC2)c1` had an EC50 in data set [1] of 38.9 µM. Moreover, the CC50 at 72 h in data set [2] is 61.7 µM. Also, in data set [3], the selectivity ratio was 1.6.
`COc1ccc(/C(C)=N/NC(=O)c2cc(O)cc(O)c2)c(OC)c1`: in data set [1], the EC50 is greater than 151 µM and the EC90 was greater than 151 µM. In data set [2], the CC50 at 72 h was greater than 151 µM.
In data set [1], `CCOC(=O)c1cnc2c(ccc3ccccc32)c1Nc1ccc(C(=O)OC)cc1` gave an EC50 of 10.9 µM. Also, the CC50 at 72 h in data set [2] was determined as 56.2 µM. In addition, the selectivity ratio in data set [3] was 5.2.
Regarding `O=C(NNc1ncnc2sc3c(c12)CCC3)c1cnccn1`, in data set [1], the EC50 stood at 0.0945 µM and the EC90 is less than 0.256 µM. Besides, the CC50 at 72 h in data set [2] stood at 2.97 µM. The selectivity ratio in data set [3] came out at 31.4.
Consider `C/C(=N\Nc1ncnc2sc3c(c12)CCCC3)c1ccc(O)cc1`, for which, in data set [1], the EC50 is greater than 295 µM and the EC90 is greater than 295 µM. Besides, the CC50 at 72 h in data set [2] is greater than 295 µM.
For the compound `C/C(=N\Nc1ncnc2sc3c(c12)CCCC3)c1cccs1`, a half-maximal effect in data set [1] (EC50) was put at 23 µM. Besides, the CC50 at 72 h in data set [2] came to 46 µM. Besides, the selectivity ratio in data set [3] is 2.
On to `O=C(N/N=C\c1cccnc1)c1cc(-c2ccc3c(c2)OCO3)n[nH]1`, for which, in data set [1], the EC50 was greater than 149 µM and the EC90 was greater than 149 µM. Moreover, the CC50 at 72 h in data set [2] was greater than 149 µM.
In data set [1], `C/C(=N/Nc1ncnc2sc3c(c12)CCC3)c1cnccn1` registered an EC50 of 0.688 µM and an EC90 of less than 0.839 µM. Also, in data set [2], the CC50 at 72 h was 1.12 µM. Further, the selectivity ratio in data set [3] stood at 1.6.
In data set [1], `COc1cc2nc(CN3CCC(C(N)=O)CC3)[nH]c(=O)c2cc1OC` came in with a concentration for a half-maximal effect (EC50) greater than 144 µM and an EC90 greater than 144 µM. Besides, the CC50 at 72 h in data set [2] is greater than 144 µM.
`CCC[C@H](NC(=O)[C@@H]1[C@H]2CCC[C@H]2CN1C(=O)[C@@H](NC(=O)[C@@H](NC(=O)c1cnccn1)C1CCCCC1)C(C)(C)C)C(=O)C(=O)NC1CC1` [TELAPREVIR] came in with an EC50 in data set [1] of 0.8 µM. The selectivity ratio in data set [3] is 58.8.

For orientation: EC50 means the midpoint of the concentration-response curve. A higher EC50 goes with weaker potency. What is called EC90 is the point of the concentration-response curve where the effect stands at 90%. A high value points to a need for much substance. A word on the CC50: it is the concentration giving 50% cytotoxicity.

For the origin of these results see ChEMBL document CHEMBL3870302, “Computer-aided identification, synthesis and evaluation of substituted thienopyrimidines as novel inhibitors of HCV replication” (Eur J Med Chem, 2016).
